Test results as given in ChEMBL document CHEMBL4513216, “Probing the Open Global Health Chemical Diversity Library for Multistage-Active Starting Points for Next-Generation Antimalarials” (ACS Infect Dis, 2020).

Assay: Toxicity liver stage against HepG2, at 10uM
Format: cell-based
Parameters: test concentration 10 uM, cell line HepG2-A16-CD81EGFP
Conditions: human, HepG2-A16-CD81EGFP cells; read-out: INHIBITION
In short: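 Uninfected HepG2-A16-CD81EGFP cells, 3 × 10^3 per well, 1536-well, plated on prespotted compound at 10 μM final, parasite-free screening media added to match infected plates; puromycin 10 μM positive, DMSO 0.5% negative; run in parallel with 48 h PbLuc assay at 37 °C, 5% CO2; viability by CellTiter-Glo luminescence, normalized to controls.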

| Structure (SMILES) | cytotoxicity at 10 µM [%] |
| --- | --- |
| Cn1nnnc1SCCNC(=O)C1CCN(C(=O)C2CCC2)CC1 | -3.22 |
| O=C(Cc1cccc(F)c1)N1CCc2ncnc(NC3CC3)c2CC1 | -98.5 |
| COC(=O)CNC(=O)c1cccc(C(=O)N(C)c2ccccc2)c1 | 6.93 |
| COCCN(C)CCN1CC2(CCN(C(=O)C3CCOC3)CC2)OC1=O (stereo not given) | -21.8 |
| N#Cc1ccc(CN2CCN(Cc3ccncc3Cl)CC2=O)cc1 | 6.43 |
| COc1ccccc1CN1CC[C@]2(C[C@H](OC)CO2)C1 | -11.1 |
| Cc1nc(N)nc(C)c1CC(=O)N1CCC2(CC1)OCCCC2O (stereo not given) | -1.8 |
| c1ccc(CN2CC[C@H]3CO[C@H](CNc4ncccn4)[C@H]3C2)nc1 | -9.63 |
| COCc1ccc(C(=O)N2CC[C@H](O)[C@@H](n3ccnc3)CC2)cc1 | -12.1 |
| CC(C)(C)OC(=O)N1CCC(C(=O)NCc2cc3ccccc3[nH]2)C1 (stereo not given) | 2.34 |
| NC1CCCCN(Cc2ccccc2CS(=O)(=O)c2ccccc2)C1 (stereo not given) | -20.9 |
| Cc1nccn1Cc1nnc(C2CCN(c3ccncc3F)CC2)n1C | -9.36 |
| CCC(C)NC(=O)c1ccc(NC(=O)CCc2ccncc2)c(C)c1 (stereo not given) | 4.31 |
| Cc1nc(CN(C)C2CCN(Cc3cnc(C)s3)C2)no1 (stereo not given) | -4.8 |
| Cn1cccc1C(=O)N1CCC2(CC1)c1nc[nH]c1CCN2S(C)(=O)=O | -0.359 |
| CCNC(=O)N(C)C1CCN(Cc2ncc(C)c(OC)c2C)CC1 | -0.514 |
| CC(C)CSc1ccc(-n2cccn2)nn1 | -218 |
| Cc1cnc2c(c1NCc1ccc3c(c1)OCO3)c(=O)n(C)c(=O)n2C | 16.7 |
| COCCc1noc(CN(C)C(=O)c2cccc(N3CCCC3=O)c2)n1 | -9.91 |
| CCCC(NC(=O)c1ccc(OC)cc1F)c1nnn[nH]1 (stereo not given) | -7.61 |
| Clc1ccccc1CN1CCc2nc(C3CCCNC3)ncc2C1 (stereo not given) | -19.7 |
| c1nc(COCC2CC2)c2n1CCCN(CC1CC1)C2 | -4.77 |

| Structure (SMILES) | cytotoxicity at 10 µM [%] |
| --- | --- |
| O=C(NCCc1c[nH]c2ccc(F)cc12)C1(n2cnnn2)CCCCC1 | -1.34 |
| COc1ccc(C2c3c(n[nH]c3C)N=C3COC(=O)C32)cc1OC (stereo not given) | 7.98 |
| CN1CCN(C(=O)c2nnc3ccc(Cl)cc3n2)CC1 | 6.28 |
| CCC(=O)NC(CC)c1ccccc1C (stereo not given) | 5.14 |
| COCCN(Cc1coc(-c2ccc(OC)cc2)n1)C1CC1 | 2.1 |
| Cc1cccc(C(=O)N2CC[C@@H]3[C@H]2CCC(=O)N3c2ccccc2)n1 | -94.8 |
| COc1cccc(CN2C[C@@H]3COC[C@]3(CN3CCOCC3)C2)c1 | -80.6 |
| N#Cc1ccc(F)c(CSCCN2CCOCC2)c1 | -5.71 |
| Cc1nn2cccnc2c1C(=O)N1CCCC(n2ccnc2C)C1 (stereo not given) | -9.53 |
| Cc1cn2c(n1)CCC(NS(=O)(=O)c1cc(C)sc1C)C2 (stereo not given) | 2.74 |
| O=C(Nc1cccnc1)[C@H]1CO[C@H]2CCN(c3ncc(F)cn3)C[C@H]2C1 | -12.8 |
| FC(F)(F)c1ccc(-c2cnc(C3CCCN3)cn2)cc1 (stereo not given) | -1.12 |
| CN1CCOCC2(CCCN(C(=O)c3ccc(-n4cccc4)cc3)C2)C1 (stereo not given) | -98 |
| CCn1ncnc1C(C)NC(=O)C1CCN(Cc2ccco2)CC1 (stereo not given) | -133 |
| COc1cc(CN2CCCC(Nc3cccc(F)c3)C2)cc(OC)c1O (stereo not given) | 1.66 |
| CN(C)C(=O)CN1C[C@H]2CCN(c3ncccn3)CC[C@H]2S1(=O)=O | 0.466 |
| CN1C(=O)CC(C(=O)O)C12CCN(Cc1ccc(F)c(Cl)c1)CC2 (stereo not given) | 0.998 |
| COc1ccc(C)cc1NC(=O)Nc1cnc(N2CCCC2)nc1 | 6.62 |
| Cc1nn(C)c(C)c1NC(=O)CNC(c1ccc(F)cc1)C1CCC1 (stereo not given) | -1.65 |
| Cc1cn[nH]c1C1COCCN1Cc1ccsc1 (stereo not given) | 2.56 |
| CNC(=O)c1cccc(NCC(=O)Nc2cc(C)nn2C)c1C | -1.49 |
| COCc1ccc(CNC(=O)C2=NN(c3ccccc3)C(=O)CN2)cc1 | 26.7 |

| Structure (SMILES) | cytotoxicity at 10 µM [%] |
| --- | --- |
| CCc1nsc(NC2CCOC3(CCCC3)C2)n1 (stereo not given) | 13 |
| O=C1CC2(CCN(c3nncs3)C2)CN1c1ccc2c(c1)OCCO2 (stereo not given) | 6.66 |
| O=C(NCC1CCCO1)c1nc2c(s1)CCCN2Cc1ccccc1 (stereo not given) | 1.84 |
| Cc1cc(C(=O)NCc2cccnc2N(C)C)c(C)o1 | -9.51 |
| COc1ncccc1CN1CCC2(CCCN2S(C)(=O)=O)CC1 | 8.86 |
| CCc1nccn1-c1cncc(C2CCCN2Cc2ccccc2)n1 (stereo not given) | -1.17 |
| CCn1cc(NC(=O)NCC(C)N2CCCC2)cn1 (stereo not given) | -9.89 |
| CCNC(=O)NC(=O)CNC(C)(C)c1ccc2c(c1)OCCO2 | -19.7 |
| CC(C)N1CCOCC2(CN(Cc3ccccn3)CCO2)C1 (stereo not given) | 6.46 |
| CCN(C)c1ncnc2c1CCN(c1ccc(C)nn1)CC2 | -94.7 |
| COc1cc(OC)cc(N2CCC(NCc3ccsc3)C2=O)c1 (stereo not given) | 0.347 |
| O=C(c1ccoc1)N1CCC2(C1)CN(c1nccs1)C2 | 1.07 |
| CC(C)CN1CCCC1c1ccc(C(=O)Nc2cccnc2)s1 (stereo not given) | -6.79 |
| Cc1nn(C)c(N2CCOCC2)c1CNC(C(N)=O)c1ccccc1 (stereo not given) | -6.86 |
| Cc1ncsc1CCC(=O)NCc1csc(N2CCCC2)n1 | -2.56 |
| COCCc1noc(-c2ccc(=O)[nH]c2)n1 | -3.61 |
| COCCN1C[C@@H]2CN(c3ncc(F)cn3)C[C@@H]2C1=O | 9.49 |
| CCOC(=O)Cn1c(=O)[nH]c2cn(-c3ccccc3)c(=O)n21 | 0.379 |
| CCCC(=O)N(C)CC(=O)Nc1ccc(Br)cn1 | -15.5 |
| CC(C)Sc1ncccc1C(=O)NCc1ccc(O)cc1 | -3.29 |
| COc1ccccc1CCN[C@@H]1c2ccccc2C2(CCNCC2)[C@H]1O | 5.79 |
| CC(CNC(=O)c1cn(-c2ccccc2)nn1)Cn1cccn1 (stereo not given) | -41.6 |

| Structure (SMILES) | cytotoxicity at 10 µM [%] |
| --- | --- |
| Fc1cnc(N2CCC3(CC2)CN(Cc2cccs2)CCO3)nc1 | 12.4 |
| CN1C(=O)C(c2ccccc2)CC12CCN(CCO)CC2 (stereo not given) | 5.12 |
| Cc1ccc(CN2CCN(c3ccc(F)cn3)CC2=O)cc1C | -4.4 |
| NC(=O)CN1CCCC(C(=O)N2CCC(O)(c3ccccc3)CC2)C1 (stereo not given) | -7.55 |
| CCCC(=O)N1CCC(Nc2nc(O)cc(-c3ccsc3)n2)CC1 | 5.46 |
| CC(C)c1nc(CN(C)C(=O)C2CC(=O)N(Cc3ccncc3)C2)cs1 (stereo not given) | -3.75 |
| Cc1cc(C)n(CC2CCCCN2C(=O)c2ccc(C(N)=O)cc2)n1 (stereo not given) | 3.09 |
| O=C1C(Nc2nccn3cnnc23)CCCN1c1ccccc1Cl (stereo not given) | 9.05 |
| COc1cccc(F)c1C(C)NC(=O)NCCc1ccc(C)nc1 (stereo not given) | -2.13 |
| Fc1cccnc1CN1CCCCC1c1ccn2ccnc2n1 (stereo not given) | 0.505 |
| Cc1ccc(N2CCC3(CCN(Cc4csc(C)n4)C3=O)C2)nn1 (stereo not given) | -111 |
| O=C(O)CC1COCCN1CCCc1ccccc1 (stereo not given) | -0.541 |
| CC(NC(=O)C1=NN(C)C(=O)CC1)c1ccccc1Cl (stereo not given) | 0.665 |
| COc1cc(-c2cnnc(NCC3CC3)n2)cc(OC)c1OC | 8.11 |
| Cc1cc(C)nc(CN(C)c2nc(C3CCCC3)nc3c2cnn3C)c1 | 12.4 |
| CN(C)C(=O)COCC1CN(Cc2ccco2)Cc2ncn(C)c21 (stereo not given) | -7.86 |
| Cc1cccc(Oc2ccccc2CNC(=O)C2CCC(=O)NC2)c1 (stereo not given) | 10.6 |
| CCc1c(C)nc2n(c1=O)CC(C(=O)Nc1nc3c(s1)CCCC3)CS2 (stereo not given) | 2.17 |
| CCS(=O)(=O)c1ccccc1N1CCC(NC(=O)C(C)C)CC1 | -3.87 |
| O=C(Nc1ccccc1OCC(F)F)N[C@@H]1C=C[C@H](CO)C1 | -7.14 |
| O=C(N1CCCO1)[C@]12COC[C@H]1CN(Cc1cccnc1)C2 | 8.25 |
| NCCc1c(-c2ccc(F)cc2)[nH][nH]c1=O | -1.3 |

| Structure (SMILES) | cytotoxicity at 10 µM [%] |
| --- | --- |
| O=C(CCn1cncn1)N1C[C@@H]2CC[C@H]1CN(Cc1cccnc1)C2 | 7.39 |
| O=C(N[C@@H]1CCNC[C@H]1O)c1ccccc1OC(F)(F)C(F)F | -3.28 |
| CC1CN(c2ncccc2C(=O)Nc2cccc3c2CCCC3)CCN1 (stereo not given) | 4.65 |
| OC[C@H]1CCN(Cc2ccc3ccccc3n2)C[C@@H]1O | -6 |
| O=C1Nc2ccccc2CN(CC2CC2)C12CCNC2 (stereo not given) | 6.09 |
| N#Cc1cc2c(=O)n(CC(O)Cc3ccccc3)ccc2[nH]c1=O (stereo not given) | 2.86 |
| COCCN1C(=O)C[C@@H]2[C@H]1CCN2C(=O)c1ccc[nH]1 | -1.34 |
| CN(C)C1CCCN(C(=O)NCCC(=O)N2CCCCCC2)C1 (stereo not given) | -6.45 |
| CN(CCN1CCOCC1)C(=O)CCCc1ccccc1 | -8.28 |
| Cn1cc(CN2C[C@H]3CCC[C@@H](CNc4nccn4C)[C@H]3C2)cn1 | 10.9 |
| CCc1nnc2n1CCN(C(=O)c1cc3ccccc3[nH]1)C2 | 4.38 |
| Cc1cnccc1CN(C)C(=O)c1ccc(Cn2cnnn2)cc1 | 8.15 |
| CN(C)c1ccccc1C(=O)N1C[C@@H](CN2CCCCC2)[C@@H](CO)C1 | -12.1 |
| CNc1nc(C2CCCCN2C(=O)COC)nc2c1CN(C)CC2 (stereo not given) | -13.1 |
| CCN(CC)[C@@H]1CN(Cc2ccc(C)o2)[C@@H]2CCCO[C@H]12 | -148 |
| OC1CCN([C@@H]2CCN(c3nc(-c4ccccc4)no3)C[C@H]2O)CC1 | -9.88 |
| CN(C)CC1CN(C(=O)Cc2ccccc2)Cc2nccn2C1 (stereo not given) | -115 |
| CCc1c(C(=O)O)nnn1-c1cc(C)ccc1C | -23.7 |
| Cc1nc[nH]c1CN1CCCN(c2nc3ccccc3s2)CC1 | 33 |
| CN1C(=O)CC(C(=O)O)C12CCN(Cc1ccc(Cl)c(F)c1)CC2 (stereo not given) | 2.91 |
| CNS(=O)(=O)c1ccc(CN2CCN(Cc3ncccc3C)CC2)cc1 | 8.41 |
| Cn1ncc2c1C(COCC1CC1)CN(C(=O)c1ccoc1)C2 (stereo not given) | -2.18 |
